Activity calls are given as the source filed them. No cut-off for these calls is given here. Where a SMILES comes first, the peptide text is derived from it. The star is where a group is joined. X1 = COC(=O)[C@H](Cc1ccc(Oc2no[n+]([O-])c2S(=O)(=O)c2ccccc2)cc1)NC(=O)CCCc1cn(CC(=O)*)nn1
Legend:
Staphylococcus aureus [1] = assay: Antibiofilm activity against Staphylococcus aureus ATCC 6538 assessed as inhibition of continuous biofilm growth at 100 uM incubated for 1-2 hrs by biofilm dynamic detection assay; format: functional, organism-based; conditions: time hrs 1-2
Outline: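 S. aureus biofilm grown 24 h at 37 °C, 5% CO₂ from 10⁸ cfu/mL in TSB while impedance was recorded in real time (xCELLigence RTCA). Supernatant removed, saline-washed three times, then compound added at 100 µM in TSB. Biofilm index read every 15 min for 9 h, blank subtracted and normalised 0–1, compared with TSB control.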

Staphylococcus aureus [2] = assay: (§1) Antibiofilm activity against Staphylococcus aureus ATCC 6538 infected in mouse assessed as reduction in bacterial infection by measuring colony counts at 0.25 umol/kg, sc administered every 12 hrs for 3 days by plate colony counting assay (reference value: 6.40 +/- 0.28); format: functional; conditions: dose 0.25 µmol/kg
Staphylococcus aureus [3] = assay: Antibiofilm activity against Staphylococcus aureus ATCC 6538 infected in mouse assessed as reduction in bacterial inflammation in vicinity tissues of implanted site at 0.25 umol/kg, sc administered every 12 hrs for 3 days by H and E staining based assay; format: functional, organism-based; conditions: dose 0.25 µmol/kg
Outline: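 Mouse PDMS-implant S. aureus biofilm model dosed 0.25 µmol/kg sc in 5% DMSO/saline every 12 h for 3 days. Muscle tissue near the implant site was fixed 24 h, paraffin-embedded, sectioned and H&E stained to assess bacterial spread.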

Staphylococcus aureus [4] = assay: Antibiofilm activity against Staphylococcus aureus ATCC 6538 assessed as decrease in living bacterial cells in biofilm on bottom of confocal dish at 100 uM incubated for 12 hrs by live-cell fluorescence staining assay; format: functional
Outline: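 S. aureus (10⁸ cfu/mL, 2 mL) cultured one day at 37 °C, 5% CO₂ in confocal dishes, then washed 3× with saline. TSB with compound at 100 µM was added for 12 h. The dish was washed and live-cell fluorescence stained for 15 min. Bottom biofilm was imaged by 3D confocal microscopy.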

Cell membrane [5] = assay: Induction of cell membrane rupture in Escherichia coli ATCC 8099 assessed as induction of cell content spillage at 200 uM incubated for 60 mins by scanning electron microscopy
Outline: (§2)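 Bacteria incubated in TSB alone or TSB with compound at 200 µM for 60 min. Cells were pelleted, fixed in 4% paraformaldehyde, dropped onto silicon slices, gold-sputtered and imaged by cold field emission SEM.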

[6] = Toxicity in rat assessed as effect on blood as effect on blood pressure at 0.172 umol/kg, sc measured after 6 hrs post dose by non-invasive blood pressure monitoring; format: organism-based; conditions: in vivo, dose 0.172 µmol/kg
Outline: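 Healthy rats given a single sc dose of 0.172 µmol/kg in aqueous solution, with saline as control. Tail-artery blood pressure measured non-invasively at 0, 1, 3 and 6 h.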

Escherichia coli [7] = assay: Antibiofilm activity against Escherichia coli ATCC 8099 assessed as dispersion of formed biofilms at 100 uM incubated for 12 hrs by scanning electron microscopy; format: functional, organism-based
Outline: (§3)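 Bacteria (10⁸ cfu/mL) grown on silicon slices in TSB for 24 h. Medium was removed and slices washed 3× with saline. Slices were then incubated 12 h in TSB containing test compound at 100 µM, or TSB alone. Slices were gold-sputtered and imaged by cold field emission SEM.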

Cell membrane [8] = assay: Induction of cell membrane rupture in Staphylococcus aureus ATCC 6538 at 200 uM incubated for 60 mins by scanning electron microscopy; outline: as §2
Escherichia coli [9] = assay: Antibiofilm activity against Escherichia coli ATCC 8099 assessed as inhibition of biofilm formation at 100 uM incubated for 12 hrs in presence of NO scavenger PTIO by crystal violet staining assay relative to control; format: functional, organism-based
Staphylococcus aureus [10] = assay: as §1, with “days co-treated with 0.25 umol/kg NO scavenger PTIO” for “days”; format: functional; conditions: dose 0.25 µmol/kg
Staphylococcus aureus [11] = assay: Antibacterial activity against Staphylococcus aureus ATCC 6538 assessed as killing of living planktonic bacterial cells in supernatant at 100 uM incubated for 12 hrs by OD measurement
Staphylococcus aureus [12] = assay: Antibiofilm activity against Staphylococcus aureus ATCC 6538 assessed as inhibition of biofilm formation at 100 uM incubated for 12 hrs by crystal violet staining assay relative to control; format: functional
Outline: (§4)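 Bacterial culture (10⁸ cfu/mL) grown 24 h in 96-well plates, then washed 3× with saline. Wells were incubated 12 h with test compound in TSB. Biofilm was fixed with methanol 15 min and stained with 1% crystal violet 5 min at room temperature. Dye was solubilized in ethanol for 30 min at 37 °C and OD read at 600 nm. Compared with vehicle control; mean ± S.D., n = 3.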

Staphylococcus aureus [13] = assay: Antibiofilm activity against Staphylococcus aureus ATCC 6538 assessed as inhibition of continuous biofilm growth at 100 uM measured every 15 mins for 9 hrs by biofilm dynamic detection assay; format: functional, organism-based
Outline: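 S. aureus (10⁸ cfu/mL in TSB) grown one day at 37 °C, 5% CO₂ on a real-time impedance cell analyzer to form biofilm. After saline washes (3×), medium containing compound at 100 µM was added. Biofilm index was recorded every 15 min for 9 h, blank-subtracted and normalized (lowest point 0, highest 1).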

Staphylococcus aureus [14] = assay: Induction of NO release in Staphylococcus aureus ATCC 6538 at 10 uM incubated for 4 hrs by Griess assay; format: functional, organism-based
Outline: (§5)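 Bacteria (10⁸ cfu/mL in saline) incubated with compound at 10 µM for 4 h at 37 °C, 5% CO₂. Cells were centrifuged and lysed, and the lysate centrifuged at 10,000 g for 5 min. Nitrite in the supernatant was measured by Griess reagent at 540 nm against a NaNO₂ standard curve.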

Staphylococcus aureus [15] = assay: Induction of NO release in CDNB-pretreated Staphylococcus aureus ATCC 6538 at 10 uM incubated for 4 hrs by Griess assay; format: functional, organism-based
Outline: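 S. aureus (10⁸ cfu/mL in saline) pretreated with 100 µM CDNB for 0.5 h at 37 °C, then pelleted. Cells were incubated with compound at 10 µM in saline for 4 h. After lysis, nitrite was quantified by Griess reagent at 540 nm against a NaNO₂ standard curve.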

Staphylococcus aureus [16] = assay: Antibiofilm activity against Staphylococcus aureus ATCC 6538 assessed as dispersion of formed biofilms at 100 uM incubated for 12 hrs by scanning electron microscopy; format: functional, organism-based; outline: as §3
Staphylococcus aureus [17] = assay: Antibiofilm activity against Staphylococcus aureus ATCC 6538 infected in mouse assessed as reduction in skin ulceration near implanted site at 0.25 umol/kg, sc administered every 12 hrs for 3 days; format: functional, organism-based; conditions: dose 0.25 µmol/kg
Outline: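 Mouse PDMS-implant S. aureus biofilm model (biofilm-coated slices placed subcutaneously in the back). Dosing was 0.25 µmol/kg sc in 5% DMSO/saline every 12 h for 3 days. Skin at the implant site was photographed every 12 h after implantation for ulceration.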

Cell membrane [18] = assay: Induction of cell membrane rupture in Escherichia coli […] ATCC 8099 at 200 uM incubated for 60 mins by scanning electron microscopy; format: subcellular; outline: as §2
Staphylococcus aureus [19] = assay: Antimicrobial activity against Staphylococcus aureus ATCC 6538 incubated for 20 hrs by microdilution assay; format: functional
Cell membrane [20] = assay: Induction of cell membrane rupture in Staphylococcus aureus ATCC 6538 assessed as induction of cell content spillage at 200 uM incubated for 60 mins by scanning electron microscopy; outline: as §2
Escherichia coli [21] = assay: Antibiofilm activity against Escherichia coli ATCC 8099 assessed as inhibition of biofilm formation at 100 uM incubated for 12 hrs by crystal violet staining assay relative to control; format: functional; outline: as §4
Erythrocyte = assay: Induction of hemolysis in mouse erythrocytes incubated for 3 hrs; format: cell-based
Outline: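 2% erythrocyte suspension from mouse blood, mixed with sample in 0.9% NaCl. Controls were saline (negative) and water (positive). Incubated 3 h at 37 °C, 5% CO₂; hemolysis degree calculated by standard curve. Dose-dependent series; HC₅₀ derived.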

Escherichia coli [22] = assay: Antimicrobial activity against Escherichia coli ATCC 8099 incubated for 20 hrs by microdilution assay; format: functional
Staphylococcus aureus [23] = assay: Antibiofilm activity against Staphylococcus aureus ATCC 6538 assessed as inhibition of biofilm formation at 100 uM incubated for 12 hrs in presence of NO scavenger PTIO by crystal violet staining assay relative to control; format: functional, organism-based
Escherichia coli [24] = assay: Induction of NO release in Escherichia coli ATCC 8099 at 10 uM incubated for 4 hrs by Griess assay; format: functional, organism-based; outline: as §5

MIC (Staphylococcus aureus [19])	MIC (Escherichia coli [22])	Compound	inhibition (Staphylococcus aureus [1])	Activity (Staphylococcus aureus [2])	inhibition (Staphylococcus aureus [3])	inhibition (Staphylococcus aureus [4])	Activity (Escherichia coli [7])	inhibition (Escherichia coli [9])	Activity (Staphylococcus aureus [11])	inhibition at 100 µM (Staphylococcus aureus [12])	inhibition (Staphylococcus aureus [13])	Activity (Staphylococcus aureus [14])	Activity (Staphylococcus aureus [16])	inhibition at 100 µM (Escherichia coli [21])	inhibition (Staphylococcus aureus [23])	Activity (Escherichia coli [24])	further results
		CC(=O)OCC1=C(C(=O)O)N2C(=O)[C@@H](NC(=O)CCC[C@@H](N)C(=O)O)[C@H]2SC1 [CEPHALOSPORIN C]	Active	4.97 log10CFU	Active	inactive											
> 50 µM	> 50 µM	CC[C@H](C)[C@H](NC(=O)[C@H](CCCCN)NC(=O)[C@H](CC(C)C)NC(=O)[C@H](C)NC(=O)CNC(=O)[C@H](CC(N)=O)NC(=O)[C@H](CC(C)C)NC(=O)[C@@H](NC(=O)[C@H](CCCCN)NC(=O)[C@H](CCCCN)NC(=O)[C@H](Cc1c[nH]c2ccccc12)NC(=O)[C@H](Cc1ccccc1)NC(=O)[C@H](CCCCN)NC(=O)[C@H](CCCNC(=N)N)NC(=O)[C@H](CCCNC(=N)N)NC(=O)[C@@H](NC(=O)Cn1cc(CCCC(=O)N[C@@H](Cc2ccc(Oc3no[n+]([O-])c3S(=O)(=O)c3ccccc3)cc2)C(=O)OC)nn1)[C@@H](C)O)C(C)C)C(=O)N[C@@H](C)C(=O)N1CCC[C@H]1C(=O)N[C@@H](Cc1ccccc1)C(=O)N[C@@H](CC(C)C)C(=O)N[C@@H](CC(C)C)C(=O)NCC(=O)O (X1-TRRKFWKKVLNGALKIAPFLLG-OH)		4.54 log10CFU	Active		Active	inactive	Active	64.1%	Active	Active	Active	80.9%	inactive	Active	Activity (Cell membrane [5]): Active; Activity [6]: Non-Toxic; Activity (Cell membrane [8]): Active; Activity (Staphylococcus aureus [10]): 5.92 log10CFU; Activity (Staphylococcus aureus [15]): inactive; Activity (Staphylococcus aureus [17]): Active; Activity (Cell membrane [18]): Active; Activity (Cell membrane [20]): Active; IC50 (Erythrocyte): > 380 µM; inhibition at 100 µM (Staphylococcus aureus [4]): 100%
> 50 µM	> 50 µM	H-TRRKFWKKVLNGALKIAPFLLG-OH	Active	5.4 log10CFU	Active	Active	inactive						inactive				inhibition (Staphylococcus aureus [12]): inactive; inhibition (Escherichia coli [21]): inactive
> 50 µM	> 50 µM	COC(=O)[C@@H](N)Cc1ccc(Oc2no[n+]([O-])c2S(=O)(=O)c2ccccc2)cc1		4.91 log10CFU		Active	Active	inactive	inactive	44.4%	inactive	Active	Active	81.2%	inactive	Active	
